Values after ≈ are worked out from the molar mass of the structure shown. Active and inactive are the calls of the source. No cut-off for these calls is given here.
Experiments:
Autotaxin [1] = biological target: T1, Autotaxin (Homo sapiens, UniProt Q13822); test: Inhibition of recombinant human ATX using bisP-nitrophenyl phosphate as substrate measured after 30 mins
Autotaxin [2] = biological target: T1, Autotaxin; test: Inhibition of human ATX expressed in HEK293 Flp-In cells using LPC as substrate measured every 30 sec for 90 mins by fluorescence assay; assay type: cell-based
[3] = Lipophilicity, log D of the compound at pH 7.4 by chromatographic method; assay type: physicochemical; settings: buffer
[4] = Kinetic aqueous solubility by CLND method; assay type: physicochemical; settings: read-out: Kinetic_solubility
[5] = Apparent permeability of the compound at pH 7.4; assay type: physicochemical; settings: not told
Autotaxin [6] = biological target: T1, Autotaxin; test: Noncompetitive inhibition of human ATX expressed in HEK293 Flp-in cells up to 800 nM using varying lysophosphatidyl choline substrate level by Lineweaver-Burk plot analysis; assay type: cell-based
In short: (§1)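 hATX from HEK293 Flp-In cells; choline release from LPC coupled to choline oxidase/HRP/homovanillic acid fluorescence in Tris pH 7.4 buffer with CaCl2 and Triton X-100. Activity measured across varying LPC concentrations at fixed inhibitor concentrations; mixed-inhibition model fitted to obtain alpha (near 1 taken as noncompetitive), with Lineweaver-Burk double-reciprocal plots for display.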

Autotaxin [7] = biological target: T1, Autotaxin; test: Inhibition of ATX in human MDA-MB-435S cells using lysophosphatidyl choline as substrate preincubated for 15 mins followed by substrate addition measured after 90 mins; assay type: cell-based
Autotaxin [8] = biological target: T1, Autotaxin; test: Noncompetitive inhibition of human ATX expressed in HEK293 Flp-in cells up to 11 nM using varying lysophosphatidyl choline substrate level by Lineweaver-Burk plot analysis; assay type: cell-based; in short: as §1
Autotaxin [9] = biological target: T1, Autotaxin; test: Inhibition of ATX (unknown origin) using lysophosphatidyl choline as substrate
In short: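 Human ATX produced in HEK293 Flp-In cells, 20 nM, incubated with 150 μM LPC(18:1) in 50 mM Tris pH 7.4, 0.01% Triton X-100, 50 mM CaCl2 with choline oxidase (1 U/ml), HRP (2 U/ml) and 2 mM homovanillic acid. Choline release read as HVA fluorescence, ex/em 320/450 nm, every 30 s for 90 min. Screen 400 nM–100 μM (n = 3); 10-point curves 0.3 nM–10 μM, n = 2.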

| SMILES | IC50 (Autotaxin [1]) | IC50 (Autotaxin [2]; read-out: IC50) | other results |
| --- | --- | --- | --- |
| Cc1ccc2c(Sc3cccc(C(=O)O)n3)c(C)n(-c3cnn(C)c3)c2c1 | 85 nM | 25 nM |  |
| Cc1c(Sc2cccc(C(=O)O)n2)c2ccc(Cl)cc2n1-c1ccccc1 |  |  | IC50 (Autotaxin [2]; hek293): Nd(Insoluble); chromatographic logD [3]: 4.3; solubility kinetic [4]: 485 µM (≈ 192 µg/mL); Papp [5]: 15.5 ×10⁻⁶ cm/s |
| Cc1c(Sc2cccc(C(=O)O)n2)c2ccc(Cl)cc2n1C1CCCC1 | 2000 nM | > 2800 nM | chromatographic logD [3]: 4.05; solubility kinetic [4]: 336 µM (≈ 130 µg/mL); Papp [5]: 29 ×10⁻⁶ cm/s |
| COc1cccc2c1c(Sc1cccc(C(=O)O)n1)c(C)n2-c1cnn(C)c1 |  | > 30000 nM |  |
| COc1ccc2c(Sc3cccc(C(=O)O)n3)c(C)n(-c3cnn(C)c3)c2c1 | 75 nM | 124 nM |  |
| Cc1c(Sc2cccc(C(=O)O)n2)c2ccc(F)cc2n1-c1ccn(C)n1 | 816 nM | 349 nM |  |
| Cc1c(Sc2cccc(C(=O)O)n2)c2c(F)cccc2n1-c1ccn(C)n1 |  | 3000 to 3500 nM |  |
| Cc1c(Sc2cccc(C(=O)O)n2)c2cc(Cl)ccc2n1-c1cnn(C)c1 |  | 258 nM |  |
| Cc1c(Sc2cccc(C(=O)O)n2)c2ccccc2n1-c1cnn(C)c1 | 5700 nM | 1700 nM | inhibition (Autotaxin [6]): Active |
| Cc1c(Cc2cccc(C(=O)O)n2)c2ccc(Cl)cc2n1-c1cnn(C)c1 | 89 nM | 339 nM |  |
| Cc1c(Sc2cccc(C(=O)O)n2)c2ccc(Cl)cc2n1C | > 4000 nM | 31 nM | chromatographic logD [3]: 2.68; solubility kinetic [4]: 300 µM (≈ 99.8 µg/mL); Papp [5]: 3.2 ×10⁻⁶ cm/s |
| Cc1c(Sc2cccc(C(=O)O)c2)c2ccc(Cl)cc2n1C1CCCC1 | > 4000 nM | 20000 to 25000 nM |  |
| Cc1c(Sc2cccc(C(=O)O)c2)c2ccc(Cl)cc2n1-c1cnn(C)c1 |  | 11 nM | chromatographic logD [3]: 3.36; solubility kinetic [4]: 556 µM (≈ 221 µg/mL); Papp [5]: 6.4 ×10⁻⁶ cm/s; IC50 (Autotaxin [7]): < 300 nM |
| Cc1[nH]c2cccc(C)c2c1Sc1cccc(C(=O)O)n1 |  | > 8000 nM |  |
| Cc1c(Sc2cccc(C(=O)O)n2)c2ccc(Cl)cc2n1-c1cnn(C)c1 | 22 nM | 4 nM | chromatographic logD [3]: 2.7; solubility kinetic [4]: 377 µM (≈ 150 µg/mL); Papp [5]: 2.3 ×10⁻⁶ cm/s; IC50 (Autotaxin [7]): < 300 nM |
| Cc1cc2ccc(Cl)cc2n1-c1cnn(C)c1 |  | > 30000 nM |  |
| Cc1c(Sc2cccc(C(=O)O)n2)c2ccccc2n1C1CCCC1 |  | > 30000 nM |  |
| Cc1[nH]c2ccccc2c1Sc1cccc(C(=O)O)n1 |  | > 30000 nM |  |
| Cc1cccc2c1c(Sc1cccc(C(=O)O)n1)c(C)n2-c1cnn(C)c1 |  | > 10000 nM |  |

| SMILES | IC50 (Autotaxin [1]) | IC50 (Autotaxin [2]; read-out: IC50) | other results |
| --- | --- | --- | --- |
| Cc1c(Oc2cccc(C(=O)O)c2)c2ccccc2n1-c1cnn(C)c1 |  | > 30000 nM |  |
| Cc1c(Cc2cccc(C(=O)O)c2)c2ccc(Cl)cc2n1-c1cnn(C)c1 | 33 nM | 660 nM |  |
| Cc1c(Cc2cccc(C(=O)O)n2)c2ccccc2n1-c1cnn(C)c1 |  | > 30000 nM |  |
| Cc1c(Sc2cccc(C(=O)O)n2)c2ccccc2n1-c1ccccc1 |  | > 30000 nM |  |
| Cc1c(Cc2cccc(C(=O)O)c2)c2ccccc2n1-c1cnn(C)c1 |  | > 30000 nM |  |
| Cc1c(SCCCC(=O)O)c2ccccc2n1-c1cnn(C)c1 |  | > 10000 nM |  |
| Cc1[nH]c2cc(F)ccc2c1Sc1cccc(C(=O)O)n1 |  | > 20000 nM |  |
| Cc1c(Sc2cccc(C(=O)O)c2)c2ccccc2n1-c1ccccc1 | > 30000 nM | > 5000 nM |  |
| Cc1c(Sc2cccc(C(=O)O)n2)c2c(Cl)cccc2n1-c1cnn(C)c1 |  | > 30000 nM |  |
| Cc1[nH]c2cc(Cl)ccc2c1Sc1cccc(C(=O)O)n1 | 604 nM | 25 nM | chromatographic logD [3]: 2.19; solubility kinetic [4]: ≥ 395 µM; Papp [5]: 1.1 ×10⁻⁶ cm/s |
| Cc1c(Oc2cccc(C(=O)O)c2)c2ccc(Cl)cc2n1-c1cnn(C)c1 | 204 nM | 726 nM |  |
| Cc1c(Sc2cccc(C(=O)O)n2)c2ccccc2n1C |  | > 30000 nM |  |
| Cn1cc(-c2cccc(Sc3cccc(C(=O)O)n3)c2)cn1 |  |  | inhibition (Autotaxin [2]): inactive |
| Cc1[nH]c2ccccc2c1Sc1cccc(C(=O)O)c1 |  | > 30000 nM |  |
| Cc1c(SCCCC(=O)O)c2ccc(Cl)cc2n1-c1cnn(C)c1 |  | > 30000 nM |  |
| Cc1[nH]c2cc(Cl)ccc2c1Sc1cccc(C(=O)O)c1 | 290 nM | 747 nM |  |
| Cc1c(Sc2cccc(C(=O)O)c2)c2ccc(Cl)cc2n1C | 100 nM | 1200 nM | inhibition (Autotaxin [8]): Active; IC50 (Autotaxin [9]): > 1000 nM |
| Cc1c(Sc2cccc(C(=O)O)c2F)c2ccc(Cl)c(F)c2n1CC(=O)N1CC2(CC2)c2ccccc21 |  |  | IC50 (Autotaxin [9]): 2 nM |
| Cc1c(Sc2cccc(C(=O)O)c2)c2ccc(Cl)cc2n1-c1ccccc1 | 5 nM | 81 nM | IC50 (Autotaxin [7]): < 300 nM |
